Source: PubChem BioAssay
EBNA-1 inhibitor: blocks EBNA-1 binding to DNA; EBNA-1 DNA binding, fluorescence polarization; inhibition, % at 14.8 µM; 0.34% of 300,000 active; in the data active = inhibition above about 28%
PfM18AAP inh: PfM18AAP enzyme inhibition | recombinant PfM18AAP, H-Glu-NHMec fluorogenic cleavage | inhibition, % at 7.35 µM | 1.2% of 290,000 active | AID 1822;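 active = inhibition above the campaign mean inhibition over all tested compounds plus 3 SD, cut at about 28% in these data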;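 also: 0% = plate median of test compound wells and 100% = 2 mM ZnCl2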
ALR inh: blocks human ALR sulfhydryl oxidase activity | P55789 | 3.8% of 290,000 active | purified ALR, DTT oxidation, H2O2 HRP-luminol luminescence | inhibition, % (no concentration beside the values);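 active = mean replicate inhibition above about 79%, with every replicate also reaching it, limit read from the data; inconclusive = only one of the two criteria met; inactive = mean below limit and not every replicate reaching it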
Target sequence (P55789 whole entry, looked up): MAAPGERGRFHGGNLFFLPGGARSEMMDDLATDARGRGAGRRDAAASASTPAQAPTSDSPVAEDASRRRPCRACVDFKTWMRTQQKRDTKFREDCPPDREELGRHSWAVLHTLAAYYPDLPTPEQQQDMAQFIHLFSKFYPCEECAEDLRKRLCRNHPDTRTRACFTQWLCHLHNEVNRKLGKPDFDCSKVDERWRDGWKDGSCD
NS3 helicase inh: HCV NS3 helicase inhibition. NS3 helicase DNA unwinding, Cy5 molecular beacon fluorescence. AID 1800. 0.56% of 290,000 active. inhibition, % at 10.9 µM;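 active = inhibition above the mean of all tested compounds plus 3 SD, set per campaign, cut at about 35% in these data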;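 also: 0% = DMSO wells and 100% = thioflavine S control wells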
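Assay system: hepatitis C virus NS3 helicase domain fragment enzyme. Also added: annealed dual-labelled DNA beacon duplex, ATP-started. Timing: 1 h reaction at 25 °C, ATP-initiated. Technique: Cy5 fluorescence at 0 and 60 min, beacon hairpin quenching. Evaluation: % inhibition of unwinding. Replication: one well per compound.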
ZTA counter: ZTA (EBV) inhibition in EBNA-1 counter-screen; P03206; ZTA-DNA binding, fluorescence polarization; inhibition, % at 11 µM; 0.15% of 320,000 active; AID 2234; in the data active = inhibition above about 33%
Target sequence (P03206 whole entry, looked up): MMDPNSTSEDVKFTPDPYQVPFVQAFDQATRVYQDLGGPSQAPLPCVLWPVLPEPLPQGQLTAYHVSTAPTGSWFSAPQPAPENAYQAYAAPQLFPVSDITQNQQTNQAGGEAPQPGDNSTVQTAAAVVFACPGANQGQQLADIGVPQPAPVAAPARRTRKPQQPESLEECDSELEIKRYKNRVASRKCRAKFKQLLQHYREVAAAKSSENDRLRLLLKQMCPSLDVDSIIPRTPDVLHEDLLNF
core dimer inh: HCV core protein dimerization inhibition | inhibition, % at 5 µM | 0.33% of 300,000 active | TR-FRET GST/Flag-core106 dimerization, 1536-well | AID 1899;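 active = inhibition above the mean of all tested compounds plus 3 SD, set per screening campaign, cut at about 45% in these data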
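System: GST-tagged and Flag-tagged HCV core protein residues 1-106 / Input: core106 proteins, GST 13.5 nM and Flag 17 nM / Buffer or medium: KF-containing HEPES buffer, pH 7.45, DTT, CHAPS, BSA / Probe or stimulus: Eu-anti-GST and XL665-anti-Flag labelled anti-tag antibodies / Schedule: 4 h, 22.5 °C incubation / Technique: TR-FRET 671 and 617 nm emission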
* marks the source's active call; other numbers are inactive results; u = inconclusive; x = not tested or not shown. Sampled rows, rich in hits. Any-hit rate of the full collection: about 5.2%.

SMILES	EBNA-1 inhibitor	PfM18AAP inh	ALR inh	NS3 helicase inh	ZTA counter	core dimer inh
Cc1ccc(Cn2c(=N)c(C(=O)NCc3ccco3)cc3c(=O)n4ccccc4nc32)cc1	-6	12	-2	15	-17	63*
CCC(=O)/C=C1/Sc2ccc(OC)cc2N1CCO	-3	9	67	-4	0	-3
Cc1cc(C)c(-c2csc(NC(=O)C3=NN(c4ccccc4)C(=O)CC3)n2)c(C)c1	-5	-5	-1	9	-13	46*
COCCN(C(=O)COC(=O)CCC(=O)c1ccc(Cl)cc1)c1c(N)n(Cc2ccccc2)c(=O)[nH]c1=O	17	-3	5	2	14	4
Cc1ccc(N2CC(=O)N(NC(=O)CN3CCN(c4ccccc4)CC3)CC2=O)cc1	-4	-6	85*	0	9	-1
NNC(=O)c1nn(-c2ccccc2)cc1O	3	28*	-1	11	0	-2
Cc1ccc(OCC(=O)Nc2ccccc2C(=O)N2CCCC2)cc1	0	-6	-2	3	-24	-3
Cc1ccc(S(=O)(=O)NCC2CCC(C(=O)NCc3cccnc3)CC2)cc1 (stereo not given)	2	5	-5	-6	2	0
O=[N+]([O-])c1ccc(N2CCSCC2)cc1	3	9	-5	-4	12	-4
Cc1ccc2nc(NCCCO)[nH]c2c1	-3	-1	97*	-3	6	-2
CC(CCc1ccc(O)cc1)NCCc1ccc(O)c(O)c1 (stereo not given)	-9	x	99*	x	6	4
COc1cc(-c2cc(N)n(S(=O)(=O)c3ccccc3)n2)cc(OC)c1OC	6	0	58	1	6	-7
COc1ccc(Nc2nc(N)c3ccccc3n2)c(OC)c1	x	7	84*	15	x	x
Cc1cc(Sc2nnc(N)s2)c2ccccc2n1	-10	-8	7	4	10	3
COc1cc(O)sc1C=Nc1ccc(Cl)cc1	-2	-10	95*	-4	-17	-2
O=C(NCc1ccco1)c1nc2nc(-c3cccs3)cc(C(F)(F)F)n2n1	4	13	49	6	-7	20
CC(C)C(=O)Nc1nnc(NC(=S)Nc2ccccc2)s1	1	0	82*	-4	-11	-2
Nc1n[nH]c(N)c1N=Nc1ccccc1	1	17	95*	-14	-6	-6
Cc1ccc2nc(Cc3ccc(N)cc3)[nH]c2c1	-9	-1	x	-12	-9	-4
CN1C(=O)C(C)(C)c2cc(S(=O)(=O)N3CCN(c4ccccc4F)CC3)ccc21	-12	-4	-1	-15	-6	8
O=C(/C=C(\O)c1ccccc1)C(=O)NNC(=O)c1ccccc1	4	10	59	16	17	10
C=CCN1C(=O)c2ccc(C(=O)N3CCN(S(=O)(=O)c4cccc(Cl)c4)CC3)cc2C1=O	9	6	-15	1	6	-2
Oc1ccc(N=Nc2ccccc2)cc1	7	3	99*	-5	5	-18
CCOc1ccc(C(=O)COC(=O)c2nn(CC)c(=O)c3ccccc23)cc1	x	x	x	x	0	x
CC(C(=O)Nc1ncc([N+](=O)[O-])s1)N1C(=O)c2ccccc2S1(=O)=O (stereo not given)	0	x	-1	x	-14	-2
SMILES	EBNA-1 inhibitor	PfM18AAP inh	ALR inh	NS3 helicase inh	ZTA counter	core dimer inh
CC(C)=C1SC(N2CCN(c3ccc(C)cc3)CC2)=NC1=O	2	4	94*	1	19	3
COc1ccc(S(=O)(=O)Cc2ccc(C(=O)N3CCC(C(N)=O)CC3)o2)cc1	-4	-10	-35	-4	-11	0
Cc1csc(NC(=O)CSc2nc3ccccc3s2)n1	9	-13	97*	-5	3	2
CCOc1cc(/C=N\NC(=O)Cn2nnc3ccccc32)ccc1O	9	0	55	-9	-10	1
CCOc1ccc(C2C(C#N)=C(N)SC(N)=C2C#N)cc1OC	-2	-5	x	14	21	57*
CCOc1ccccc1-n1nnnc1SCC(=O)NC(=O)NCc1ccco1	-8	12	x	20	-15	57*
COc1ccc2c(c1)C(=NNc1ccc(C(=O)O)cc1)c1cc(OC)ccc1-2	21	8	2	13	12	-13
O=C(Cc1c(F)cccc1Cl)NCCCn1ccnc1	4	28*	-1	16	-1	-3
CCCCN1C(C(=O)Nc2ncccn2)=C(O)c2ccccc2S1(=O)=O	6	2	19	11	0	9
COc1ccc(OC)c(C2C3=C(COC3=O)Nc3cc4c(cc32)OCO4)c1 (stereo not given)	6	-1	99*	-5	-5	-6
O=C(N/N=C/c1ccccn1)c1ccc(N/N=C/c2ccccn2)cc1	-3	5	99*	2	-7	-14
CCCCOc1ccc(/C(N)=N/O)cc1	0	-3	99*	-7	1	5
Cc1ccc(SCC(=O)OCC(=O)N(CCC#N)c2ccccc2)cc1	x	x	3	x	-10	x
O=C(NCCc1ccccc1)C1CCCN(S(=O)(=O)c2cnc[nH]2)C1 (stereo not given)	3	-4	87*	0	-7	4
COc1ccc(C(=O)NCCNc2nc3ccc(C)cc3cc2C#N)cc1OC	-2	14	90*	6	-10	6
COc1ccc(-c2cn3c4c(sc3n2)CCCC4)cc1	5	10	96*	-7	9	-5
CCCCN1CC(O)=C(c2nc(-c3ccc(Br)cc3)cs2)C1=N	-3	2	-3	12	6	4
O=C1CCC(=O)N1c1cccc(OS(=O)(=O)c2ccccc2)c1	-2	36*	-19	5	18	1
CNC(=S)NNC(=O)c1sc2cc(C(F)(F)F)cnc2c1-c1ccccn1	10	18	-5	3	-6	-4
CC(=O)C1=C(O)C(=O)N(c2ccc(O)cc2)C1c1cccc([N+](=O)[O-])c1 (stereo not given)	-6	-6	83*	3	21	5
Cc1cccc2c(N=Nc3ccc(S(=O)(=O)Nc4ccc(Cl)cc4)cc3[N+](=O)[O-])c(O)[nH]c12	-1	5	-2	15	-6	49*
Cc1nnc(SCc2ccc(Cl)c(Cl)c2)s1	3	-1	-7	-2	-6	8
COc1ccc(NC(=O)c2ccc(C)cc2)c[n+]1[O-]	x	2	-7	-3	x	x
O=c1c2c(-c3cccc([N+](=O)[O-])c3)ccnc2[nH]n1-c1ccccc1	x	1	-5	21	x	x
C[C@@H]1COC(=O)[C@@H](CC(=O)OC(C)(C)C)C/C=C\C[C@H](CC(=O)N(CCO)Cc2ccccc2)C(=O)N1	x	x	-5	x	x	x
COc1ccc(-c2n[nH]c(=S)n2Cc2ccco2)cc1	7	9	97*	10	14	1
COc1ccccc1NC(=O)CSc1nc(SC)ns1	-5	-10	85*	0	-13	-1
